Measured values as given in ChEMBL document CHEMBL4130485, “Inhibitors of Yellow Fever Virus replication based on 1,3,5-triphenyl-4,5-dihydropyrazole scaffold: Design, synthesis and antiviral evaluation” (Eur J Med Chem, 2017).

Legend:
[1] = test system: Mammalian orthoreovirus 1; test: Antiviral activity against Reovirus 1 infected in golden hamster BHK21 cells assessed as protection against virus-induced cytopathic effect after 3 to 4 days by MTT assay; type: functional, organism-based; settings: Mammalian orthoreovirus 1, BHK-21
Method in brief: (§1)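 BHK-21 cells (MDBK for BVDV) seeded at 5×10^4 (BHK) or 3×10^4 (MDBK) cells/well and grown overnight to confluence. Infected at m.o.i. 0.01 in maintenance MEM-Earle with 0.5% inactivated FBS. Serial compound dilutions added 2 h later (final 100, 20, 4, 0.8 µM; DMSO ≤0.1%). Viability read by MTT after 3–4 days at 37 °C. EC50 obtained by linear regression against untreated controls; mean of three determinations.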

West Nile virus = test: Antiviral activity against West Nile virus clinical isolate infected in golden hamster BHK21 cells assessed as protection against virus-induced cytopathic effect after 3 to 4 days by MTT assay; type: functional, organism-based; settings: BHK-21; method in brief: as §1
Yellow fever virus [2] = test: Potency index, ratio of azauridine EC50 to compound EC50 for Yellow fever virus 17D vaccine (Stamaril Pasteur J07B01); type: functional
[3] = Antiviral activity against Human enterovirus B Faulkner ATCC VR 185 infected in African green monkey Vero 76 cells assessed as protection against virus-induced cytopathic effect after 3 days by crystal violet staining-based plaque reduction assay; type: functional, cell-based; settings: Faulkner ATCC VR 185, Vero 76, 72 h
Enterovirus C = test: Antiviral activity against Enterovirus C Sabin […] infected in African green monkey Vero 76 cells assessed as protection against virus-induced cytopathic effect after 2 days by crystal violet staining-based plaque reduction assay; type: functional, organism-based; settings: Vero 76, 48 h
[4] = Cytotoxicity against human MT4 cells assessed as decrease in cell viability after 96 hrs by MTT assay; type: cell-based
Method in brief: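 Exponentially growing MT-4 cells seeded at 1×10^5 cells/mL in RPMI-1640 with 10% FBS and incubated with serial compound dilutions at 37 °C, 5% CO2. Viability read by MTT after 96 h. CC50 by linear regression versus untreated controls.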

dengue virus type 2 = test: Antiviral activity against Dengue virus type 2 clinical isolate infected in golden hamster BHK21 cells assessed as protection against virus-induced cytopathic effect after 3 to 4 days by MTT assay; type: functional, organism-based; settings: BHK-21; method in brief: as §1
Human orthopneumovirus = test: Antiviral activity against Human respiratory syncytial virus A2 ATCC VR 1540 infected in African green monkey Vero 76 cells assessed as protection against virus-induced cytopathic effect after 5 days by crystal violet staining-based plaque reduction assay; type: functional, organism-based; settings: ATCC VR 1540, Vero 76, 120 h
[5] = test system: Vesicular stomatitis Indiana virus; test: Antiviral activity against Vesicular stomatitis virus Indiana ATCC VR 158 infected in African green monkey Vero 76 cells assessed as protection against virus-induced cytopathic effect after 2 days by crystal violet staining-based plaque reduction assay; type: functional, organism-based; settings: ATCC VR 158, Vero 76, 48 h
[6] = Selectivity index, ratio of CC50 for golden hamster BHK21 cells to EC50 for Yellow fever virus 17D; type: toxicity; settings: read-out: Ratio CC50/EC50
Method in brief: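 Selectivity index calculated as BHK-21 CC50 divided by YFV EC50, both from MTT assays.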

[7] = test system: Bovine viral diarrhea virus 1; test: Antiviral activity against Bovine viral diarrhea virus NADL ATCC VR 534 infected in bovine MDBK cells assessed as protection against virus-induced cytopathic effect after 3 to 4 days by MTT assay; type: functional, organism-based, Bovine viral diarrhea virus 1-NADL; settings: Bovine viral diarrhea virus isolates and strains, ATCC VR 534, MDBK; method in brief: as §1
[8] = Cytotoxicity against bovine MDBK cells assessed as decrease in cell viability after 72 hrs by MTT assay; type: cell-based, Bos taurus; settings: cattle
Method in brief: (§2)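 Uninfected MDBK (6×10^5 cells/mL, 10% horse serum) or BHK (1×10^6 cells/mL, 10% FBS) cells in MEM-Earle with serial compound dilutions at 37 °C, 5% CO2, run in parallel with the antiviral assays. Viability read by MTT after 72 h. CC50 by linear regression; mean of three determinations.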

Yellow fever virus [9] = test: Antiviral activity against Yellow fever virus 17D vaccine (Stamaril Pasteur J07B01) infected in golden hamster BHK21 cells assessed as protection against virus-induced cytopathic effect after 3 to 4 days by MTT assay; type: functional, organism-based; settings: BHK-21; method in brief: as §1
[10] = Cytotoxicity against African green monkey Vero 76 cells assessed as decrease in cell viability after 48 to 96 hrs by MTT assay; type: cell-based; settings: chlorocebus sabaeus
Method in brief: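 Vero 76 cells seeded at 5×10^5 cells/mL in D-MEM with 10% FBS and incubated with serial compound dilutions at 37 °C, 5% CO2. Viability read by MTT after 48–96 h. CC50 by linear regression versus untreated controls.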

[11] = test system: Human immunodeficiency virus 1; test: Antiviral activity against HIV1 3B infected in human MT4 cells assessed as protection against virus-induced cytopathic effect after 4 days by MTT assay; type: functional, organism-based; settings: Human immunodeficiency virus 1, 3B, MT4, 96 h
Method in brief: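 MT-4 cells (1×10^4/well) in RPMI with serial compound dilutions, infected with 100 CCID50 HIV-1 (m.o.i. 0.01). Viability read by MTT after 4 days at 37 °C. EC50 for 50% protection from cytopathicity obtained by linear regression versus untreated controls; mean of three determinations.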

Human alphaherpesvirus 1 = test: Antiviral activity against Human herpesvirus 1 KOS ATCC VR 1493 infected in African green monkey Vero 76 cells assessed as protection against virus-induced cytopathic effect after 3 days by crystal violet staining-based plaque reduction assay; type: functional, organism-based; settings: Human alphaherpesvirus 1, KOS, Vero 76, 72 h
[12] = Selectivity index, ratio of CC50 for bovine MDBK cells to EC50 for Bovine viral diarrhea virus NADL ATCC VR 534; type: toxicity; settings: cattle, read-out: Ratio CC50/EC50
Method in brief: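 Selectivity index calculated as MDBK CC50 divided by BVDV EC50, both by MTT.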

Vaccinia virus = test: Antiviral activity against Vaccinia virus Lister ATCC VR 1549 infected in African green monkey Vero 76 cells assessed as protection against virus-induced cytopathic effect after 3 days by crystal violet staining-based plaque reduction assay; type: functional, organism-based; settings: Orthopoxvirus vaccinia, ATCC VR 1549, Vero 76, 72 h
[13] = Cytotoxicity against golden hamster BHK21 cells assessed as decrease in cell viability after 72 hrs by MTT assay; type: cell-based, Mesocricetus auratus, BHK-21; method in brief: as §2
[14] = Cytotoxicity against African green monkey Vero 76 cells assessed as decrease in cell viability after 5 days by MTT assay; type: cell-based; settings: chlorocebus sabaeus
[15] = Selectivity index, ratio of CC50 for African green monkey Vero 76 cells to EC50 for Human coxsackievirus B5 Faulkner; type: toxicity; settings: read-out: Ratio CC50/EC50
Method in brief: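 Selectivity index calculated as Vero 76 CC50 (MTT) divided by CVB-5 plaque-reduction EC50.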

Row | Structure (SMILES) | EC50 [1] [µM] | EC50 (West Nile virus) [µM] | Ratio EC50 (Yellow fever virus [2]) | EC50 [3] [µM] | EC50 (Enterovirus C) [µM] | CC50 at 96 h [4] [µM] | EC50 (dengue virus type 2) [µM] | EC50 (Human orthopneumovirus) [µM] | EC50 [5] [µM] | selectivity ratio [6] | EC50 [7] [µM] | CC50 at 72 h [8] [µM] | EC50 (Yellow fever virus [9]) [µM] | CC50 [10] [µM] | EC50 [11] [µM] | EC50 (Human alphaherpesvirus 1) [µM] | selectivity ratio [12] | EC50 (Vaccinia virus) [µM] | CC50 at 72 h [13] [µM] | selectivity ratio [15] | further results
1 | NS(=O)(=O)c1ccc(N2N=C(c3ccc(OCc4ccccc4)cc3)CC2c2ccccc2Cl)cc1 (stereo not given) | > 12 | > 12 | 10 | > 92 | > 92 | 26 | > 12 | > 92 | > 92 | 6.3 | 7.5 | 52 | 1.9 | 92 | > 26 | > 92 | 6.9 | > 92 | 12 |  | 
2 | Cc1ccc(C2CC(c3ccc(Oc4ccccc4)cc3)=NN2c2ccc(S(N)(=O)=O)cc2)cc1 (stereo not given) | > 8 | > 9 | 10 | > 86 | > 86 | 7.2 | > 9 | > 20 | > 86 | 5 | > 21 | 21 | 1.8 | 86 | > 7.2 | > 86 |  | > 86 | 8 to 9 |  | CC50 at 120 h [14]: 20 µM
3 | NS(=O)(=O)c1ccc(N2N=C(c3ccc(OCc4ccccc4)cc3)CC2c2ccc(Cl)cc2)cc1 (stereo not given) | > 16 | > 15 | 10 | > 82 | > 82 | 70 | > 15 | > 82 | > 82 | 7.9 | 4.5 | 16 | 1.9 | 82 | > 70 | > 82 | 3.6 | > 82 | 15 to 16 |  | 
4 | Cc1cccc(C2CC(c3ccc(OCc4ccccc4)cc3)=NN2c2ccc(S(N)(=O)=O)cc2)c1 (stereo not given) | > 8 | > 9 | 10 | 8 | > 100 | 44 | > 9 | > 100 | > 100 | 5 | 12.5 | 56 | 1.8 | 100 | > 44 | > 100 | 4.5 | > 100 | 8 to 9 | 12.5 | 
5 | NS(=O)(=O)c1ccc(N2N=C(c3ccc(OCc4ccccc4)cc3)CC2c2cccc(Cl)c2)cc1 (stereo not given) | > 47 | > 45 | 10 | > 85 | > 85 | 36 | > 45 | > 85 | > 85 | 22.5 | 5.5 | 40 | 2 | 85 | 11 | > 85 | 7.3 | > 85 | 45 to 47 |  | 
6 | NC(=O)c1ncn([C@@H]2O[C@H](CO)[C@@H](O)[C@H]2O)n1 [RIBAVIRIN] |  |  |  |  |  |  |  | 1.2 |  |  | 20 | 62 |  | > 100 |  |  | 3 |  |  |  | 
7 | NS(=O)(=O)c1ccc(N2N=C(c3ccc(Oc4ccccc4)cc3)CC2c2ccccc2Cl)cc1 (stereo not given) | > 8 | > 9 | 10 | 10.5 | > 29 | 40 | > 9 | > 29 | > 29 | 5 | > 5 | 5 | 1.8 | 29 | > 40 | > 29 |  | > 29 | 8 to 9 | 2.8 | 
8 | Cc1ccc(C2CC(c3ccc(OCc4ccccc4)cc3)=NN2c2ccc(S(N)(=O)=O)cc2)cc1 (stereo not given) | > 32 | > 36 | 10 | 13 | > 100 | 35 | > 36 | > 100 | > 100 | 20 | 2.5 | 80 | 1.8 | 100 | > 35 | > 100 | 32 | > 100 | 32 to 36 | 7.7 | 
